pIC50: −log10 of the molar value. Calls of active or inactive are those of the source. The rule behind the calls is not given here.
Key:
[1] = target: T1, Tyrosine-protein kinase BTK (Homo sapiens, UniProt Q06187); experiment: Inhibition of recombinant human BTK using KVEKIGEGTYGVVYK as substrate incubated for 40 mins in presence of [gamma33P]ATP by scintillation counting method
[2] = target: T2, Tyrosine-protein kinase Lck (Homo sapiens, UniProt P06239); experiment: Inhibition of recombinant human full length LCK using KVEKIGEGTYGVVYK as substrate incubated for 40 mins in presence of [gamma33P]ATP by scintillation counting method
Target sequence in this assay (P06239 whole entry, the tested form may be a part): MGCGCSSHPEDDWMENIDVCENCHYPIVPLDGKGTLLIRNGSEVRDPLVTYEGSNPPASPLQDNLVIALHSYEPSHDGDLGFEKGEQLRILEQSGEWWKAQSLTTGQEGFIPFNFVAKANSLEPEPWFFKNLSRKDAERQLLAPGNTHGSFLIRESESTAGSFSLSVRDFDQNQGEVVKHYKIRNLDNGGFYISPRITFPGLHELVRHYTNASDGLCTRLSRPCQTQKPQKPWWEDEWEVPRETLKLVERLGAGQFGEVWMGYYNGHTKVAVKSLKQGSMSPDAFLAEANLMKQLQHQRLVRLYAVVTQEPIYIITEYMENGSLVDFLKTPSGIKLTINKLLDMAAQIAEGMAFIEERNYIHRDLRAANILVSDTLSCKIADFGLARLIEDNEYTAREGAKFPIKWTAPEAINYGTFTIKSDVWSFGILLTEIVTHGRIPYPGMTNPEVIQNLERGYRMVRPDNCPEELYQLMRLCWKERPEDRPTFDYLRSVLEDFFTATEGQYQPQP

[3] = target: Receptor tyrosine-protein kinase erbB-4 (Homo sapiens, UniProt Q15303); experiment: Inhibition of recombinant human ERBB4 (706 to 991 residues) using poly(Glu, Tyr) 4:1 as substrate incubated for 40 mins in presence of [gamma33P]ATP by scintillation counting method
Receptor tyrosine-protein kinase erbB-4, sequence (Q15303 whole entry, the tested form may be a part): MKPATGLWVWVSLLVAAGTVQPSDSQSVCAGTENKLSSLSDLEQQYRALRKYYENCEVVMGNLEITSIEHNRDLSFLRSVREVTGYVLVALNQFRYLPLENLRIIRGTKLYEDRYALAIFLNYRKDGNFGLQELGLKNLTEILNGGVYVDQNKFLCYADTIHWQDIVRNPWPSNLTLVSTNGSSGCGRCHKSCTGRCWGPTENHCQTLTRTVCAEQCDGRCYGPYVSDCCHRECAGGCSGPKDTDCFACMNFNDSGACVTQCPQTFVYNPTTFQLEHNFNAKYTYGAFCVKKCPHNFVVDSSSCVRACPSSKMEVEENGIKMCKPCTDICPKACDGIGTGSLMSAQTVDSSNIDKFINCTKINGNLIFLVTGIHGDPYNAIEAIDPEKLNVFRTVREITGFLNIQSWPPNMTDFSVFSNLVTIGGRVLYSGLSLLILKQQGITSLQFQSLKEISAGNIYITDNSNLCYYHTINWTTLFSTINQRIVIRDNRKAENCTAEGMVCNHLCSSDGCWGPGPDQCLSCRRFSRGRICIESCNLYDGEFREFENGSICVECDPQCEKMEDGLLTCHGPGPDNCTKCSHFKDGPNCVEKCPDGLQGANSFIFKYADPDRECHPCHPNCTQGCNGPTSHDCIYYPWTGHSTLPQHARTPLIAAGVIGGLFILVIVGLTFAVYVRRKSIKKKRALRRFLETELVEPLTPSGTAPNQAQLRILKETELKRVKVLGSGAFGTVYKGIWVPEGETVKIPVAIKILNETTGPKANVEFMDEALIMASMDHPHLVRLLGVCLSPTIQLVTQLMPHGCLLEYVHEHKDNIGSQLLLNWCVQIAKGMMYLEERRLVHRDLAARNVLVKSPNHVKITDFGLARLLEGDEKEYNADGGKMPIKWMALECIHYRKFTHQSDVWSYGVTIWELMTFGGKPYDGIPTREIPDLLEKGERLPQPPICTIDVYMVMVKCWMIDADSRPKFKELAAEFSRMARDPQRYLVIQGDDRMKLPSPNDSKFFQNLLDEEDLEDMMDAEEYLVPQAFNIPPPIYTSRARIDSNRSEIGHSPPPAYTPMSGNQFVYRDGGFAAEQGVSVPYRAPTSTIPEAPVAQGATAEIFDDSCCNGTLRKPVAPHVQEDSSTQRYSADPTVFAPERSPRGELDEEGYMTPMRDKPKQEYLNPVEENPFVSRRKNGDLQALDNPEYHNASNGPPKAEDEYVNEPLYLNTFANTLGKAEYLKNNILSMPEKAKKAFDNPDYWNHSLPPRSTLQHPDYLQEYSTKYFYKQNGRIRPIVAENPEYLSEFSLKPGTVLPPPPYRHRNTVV

[4] = target: T3, Tyrosine-protein kinase TXK (Homo sapiens, UniProt P42681); experiment: Inhibition of recombinant human TXK (256 to end residues) using GEEPLYWSFPAKKK as substrate incubated for 40 mins in presence of [gamma33P]ATP by scintillation counting method
T3 sequence (P42681 whole entry): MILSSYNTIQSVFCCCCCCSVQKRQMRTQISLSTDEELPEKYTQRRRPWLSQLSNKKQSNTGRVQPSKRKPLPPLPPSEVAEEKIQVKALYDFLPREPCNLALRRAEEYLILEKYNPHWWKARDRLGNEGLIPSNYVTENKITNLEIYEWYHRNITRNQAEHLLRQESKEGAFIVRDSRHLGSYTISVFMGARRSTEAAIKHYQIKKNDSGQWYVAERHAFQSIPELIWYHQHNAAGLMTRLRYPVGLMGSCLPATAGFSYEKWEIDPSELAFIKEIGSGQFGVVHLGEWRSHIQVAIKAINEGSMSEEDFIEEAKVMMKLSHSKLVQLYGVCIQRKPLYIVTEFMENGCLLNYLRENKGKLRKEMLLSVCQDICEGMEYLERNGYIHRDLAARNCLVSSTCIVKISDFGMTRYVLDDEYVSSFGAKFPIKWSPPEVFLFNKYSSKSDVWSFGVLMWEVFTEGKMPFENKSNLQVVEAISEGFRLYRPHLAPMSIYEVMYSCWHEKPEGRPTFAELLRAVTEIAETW

[5] = target: T2, Tyrosine-protein kinase Lck; experiment: Inhibition of LCK in human CD4+ T-cells assessed as reduction in anti-CD3/anti-CD28 induced IL-2 secretion at 10 uM incubated for 60 mins followed by anti-CD3/anti-CD28 stimulation and measured after 18 hrs by ELISA; assay type: tissue-based; settings: CD4+ve Th, time 19.0 hrs
Summary of the method: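 Anti-CD3/anti-CD28 stimulation of T cells. IL-2 secretion measured with compound tested up to 10 μM. An ITK inhibitor served as positive control.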
Target sequence in this assay (P06239 2-509 limits assumed): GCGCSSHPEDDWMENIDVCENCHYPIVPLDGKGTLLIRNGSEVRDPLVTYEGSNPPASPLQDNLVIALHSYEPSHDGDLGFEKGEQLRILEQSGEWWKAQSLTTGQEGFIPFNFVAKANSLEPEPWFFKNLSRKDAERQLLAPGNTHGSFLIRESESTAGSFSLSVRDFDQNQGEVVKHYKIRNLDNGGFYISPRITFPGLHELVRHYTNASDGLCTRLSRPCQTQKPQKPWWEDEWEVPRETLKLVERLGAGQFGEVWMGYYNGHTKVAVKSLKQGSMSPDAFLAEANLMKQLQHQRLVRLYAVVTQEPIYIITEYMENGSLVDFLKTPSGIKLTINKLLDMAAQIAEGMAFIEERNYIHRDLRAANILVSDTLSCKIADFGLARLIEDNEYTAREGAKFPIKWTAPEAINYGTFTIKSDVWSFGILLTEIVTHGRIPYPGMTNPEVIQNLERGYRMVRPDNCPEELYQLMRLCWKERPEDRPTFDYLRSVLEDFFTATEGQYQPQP

[6] = Volume of distribution at steady state in Sprague-Dawley rat at 5 mg/kg, po or 1 mg/kg, iv measured upto 24 hrs by LC-MS/MS analysis; assay type: ADME, organism-based; settings: in vivo, read-out: Vdss
Summary of the method: (§1)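 Rats (nonfasted; IV 1 mg/kg, PO 5 mg/kg) and dogs (fasted; IV 0.5 mg/kg, PO 2.5 mg/kg) dosed from 20% hydroxypropyl-β-cyclodextrin solution.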

[7] = Half life in Sprague-Dawley rat at 1 mg/kg, iv measured upto 24 hrs by LC-MS/MS analysis; assay type: ADME, organism-based; settings: in vivo; summary of the method: as §1
[8] = Oral bioavailability in Sprague-Dawley rat at 5 mg/kg measured upto 24 hrs by LC-MS/MS analysis; assay type: ADME, organism-based; settings: in vivo
[9] = Tmax in Sprague-Dawley rat at 5 mg/kg, po measured upto 24 hrs by LC-MS/MS analysis; assay type: ADME, organism-based; settings: in vivo; summary of the method: as §1
[10] = Clearance in Beagle dog at 2.5 mg/kg, po or 0.5 mg/kg, iv measured upto 24 hrs by LC-MS/MS analysis; assay type: ADME, organism-based, Canis lupus familiaris; settings: in vivo; summary of the method: as §1
[11] = Volume of distribution at steady state in Beagle dog at 2.5 mg/kg, po or 0.5 mg/kg, iv measured upto 24 hrs by LC-MS/MS analysis; assay type: ADME, organism-based, Canis lupus familiaris; settings: in vivo, read-out: Vdss; summary of the method: as §1
[12] = Oral bioavailability in Beagle dog at 2.5 mg/kg measured upto 24 hrs by LC-MS/MS analysis; assay type: ADME, organism-based, Canis lupus familiaris; settings: in vivo; summary of the method: as §1
[13] = In vivo protein occupancy at BTK in Wistar rat at 3 mg/kg, po measured after 24 hrs by ELISA relative to control; assay type: functional
Summary of the method: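 Single oral dose of 3 mg/kg in rats. BTK occupancy compared with plasma concentration over time out to 48 h.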

[14] = target: T1, Tyrosine-protein kinase BTK; experiment: Irreversible covalent inhibition of recombinant unphosphorylated human GST-tagged BTK kinase domain (389 to 659 residues) expressed in insect cells assessed as protein-compound adduct formation under denaturing conditions by HPLC analysis
Summary of the method: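 BTK protein incubated with compound. Adduct mass measured under denaturing and nondenaturing conditions.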

[15] = target: T1, Tyrosine-protein kinase BTK; experiment: Inhibition of BTK in human whole blood assessed as inhibition of IgM-induced B-cell activation; assay type: tissue-based

T1 sequence (Q06187 whole entry): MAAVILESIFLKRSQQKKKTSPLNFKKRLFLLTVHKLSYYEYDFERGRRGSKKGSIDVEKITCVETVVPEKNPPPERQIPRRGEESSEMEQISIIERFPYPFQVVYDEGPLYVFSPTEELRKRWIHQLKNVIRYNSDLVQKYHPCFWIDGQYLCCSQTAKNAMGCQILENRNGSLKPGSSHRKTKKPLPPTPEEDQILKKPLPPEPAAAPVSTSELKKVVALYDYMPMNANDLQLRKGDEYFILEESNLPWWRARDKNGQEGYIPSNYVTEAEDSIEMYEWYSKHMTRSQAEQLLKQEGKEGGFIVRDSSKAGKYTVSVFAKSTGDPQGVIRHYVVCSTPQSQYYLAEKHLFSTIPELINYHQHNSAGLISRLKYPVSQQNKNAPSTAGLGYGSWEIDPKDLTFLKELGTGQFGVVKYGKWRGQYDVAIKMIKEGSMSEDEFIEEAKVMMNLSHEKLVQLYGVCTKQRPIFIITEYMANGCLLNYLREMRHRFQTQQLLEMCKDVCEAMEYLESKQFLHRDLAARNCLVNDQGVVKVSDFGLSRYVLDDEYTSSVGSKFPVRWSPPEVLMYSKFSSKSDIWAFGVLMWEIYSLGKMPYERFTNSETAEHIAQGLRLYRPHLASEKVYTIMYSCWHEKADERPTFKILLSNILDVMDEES

SMILES: C=CC(=O)N1CC[C@@H](NC(=O)c2sc3nccc4c3c2NC(=O)N4c2ccc(Oc3ccccc3)cc2C)C1
- pIC50 [1]: 6.85
- pIC50 [2]: 6.89
- pIC50 [3]: 6.42
- pIC50 [4]: 5.75
- inhibition [5]: inactive
- Vd [6]: 1 L/kg
- half-life [7]: 18 min
- bioavailability [8]: 29.7%
- Tmax [9]: 60 min
- clearance [10]: 8 mL/min/kg
- Vd [11]: 1.1 L/kg
- bioavailability [12]: 68%
- Activity [13]: 70%
- inhibition [14]: Active
- pIC50 [15]: 7.08

— ChEMBL document CHEMBL4814076, “Discovery of a Potent and Selective Covalent Inhibitor of Bruton's Tyrosine Kinase with Oral Anti-Inflammatory Activity” (ACS Med Chem Lett, 2021)
